Experimental data reported in ChEMBL document CHEMBL4513216, “Probing the Open Global Health Chemical Diversity Library for Multistage-Active Starting Points for Next-Generation Antimalarials” (ACS Infect Dis, 2020).

Assay: Toxicity liver stage against HepG2, at 10uM
Format: cell-based
Parameters: test concentration 10 uM, cell line HepG2-A16-CD81EGFP
Conditions: human, HepG2-A16-CD81EGFP cells; read-out: INHIBITION
In short: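 Uninfected HepG2-A16-CD81EGFP cells, 3 × 10^3 per well, 1536-well, plated on prespotted compound at 10 μM final, parasite-free screening media added to match infected plates; puromycin 10 μM positive, DMSO 0.5% negative; run in parallel with 48 h PbLuc assay at 37 °C, 5% CO2; viability by CellTiter-Glo luminescence, normalized to controls.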

Structure (SMILES)	cytotoxicity at 10 µM [%]
CCOC(=O)[C@H]1[C@@H](O)C(=O)N(C)C12CCN(C(=O)c1ccccc1)CC2	-6.53
COc1ccc(-c2csc3c2c(N)nc(=O)n3CC(N)=O)cc1	-42.2
CCOc1ccc(S(=O)(=O)N(CCOC)Cc2ccncc2)cc1F	52.2
O=C(c1ccco1)N1CCC12CCN(c1ncc(F)cn1)CC2	-1.3
CNC(=O)[C@@H]1CC[C@@H]2[C@@H](CCN2C(=O)N(C)C)O1	13.2
OCCOCc1n[nH]c2c1CN(Cc1cccs1)C2	6.65
Cc1nc(C(=O)N2C[C@@H]3CN(S(C)(=O)=O)CCO[C@@H]3C2)cs1	1.98
O=C(c1ccco1)N1CC[C@H]2[C@H]1CCN2S(=O)(=O)C1CC1	9.22
Cc1c(C)n(Cc2ccccn2)c2nc3c(c(N)c12)CCCC3	8.37
Cc1cccc(CN2C[C@@H]3CN(C(=O)[C@H]4CCCO4)C[C@@H]3C2=O)c1	9.95
CC(C)CCN1CCN(CC(=O)Nc2ccc3nsnc3c2)CC1	-0.216
O=C1CNc2ncnc(N3CCN(c4ccccc4F)CC3)c2N1	7.69
Cc1nn(C)c2cn(C(C)C(=O)NCc3cccc(F)c3)nc12 (centres undefined)	6.61
CCn1nc(C)c(CNC(=O)c2nnc3ccccc3n2)c1C	5.81
CCOC(=O)N1CCN(C(=O)c2cc(OCC)c3ccoc3c2)CC1	41.5
Cc1nn(C)cc1-c1cc(C(F)(F)F)nc(NC2CCCCC2)n1	6.9
CCCN1CCC(c2cc(CCOc3ccc(C(F)(F)F)cc3)[nH]n2)C1 (centres undefined)	-3.58
O=C(C1CC1)N1C[C@H]2CCCN(S(=O)(=O)c3ccc4c(c3)CCC4)[C@H]2C1	8.52
Cn1ncc2ccc(C3CCCN(C(=O)Cc4cccs4)C3)nc21 (centres undefined)	10
CN1CCCCC1c1ncc2c(n1)CCN(Cc1ccc(Cl)c(F)c1)C2 (centres undefined)	-27.7
Cc1cc(-c2cnc(NC3CC3)nc2-c2ccoc2C)on1	2.13
Cc1ocnc1C(=O)N1CC[C@@H](O)[C@@H](O)[C@H](N2CCC(F)(F)CC2)C1	4.86

Structure (SMILES)	cytotoxicity at 10 µM [%]
Cc1cc(C)nc(N2CCC(OCCN3CCCCC3)C2)n1 (centres undefined)	-53.6
Cc1cccn2cc(CC(=O)N(CCN(C)C)CC3CCCO3)nc12 (centres undefined)	0.462
Cc1cc(C)c(C#N)c(NCCn2cnnc2C(C)C)n1	10.2
Cc1ccc(CNC(=O)C2CCNC(=O)C2)c(OCCC(C)C)c1 (centres undefined)	20.4
O=C1NCCCCC1NC(=O)N1CCCc2cc(F)ccc21 (centres undefined)	-4.53
CC(=O)N1Cc2ccccc2C[C@H]1C(=O)N(C)CCc1ccccn1	-3.27
N#Cc1cccc(CS(=O)(=O)NC(Cc2ccccc2)C(N)=O)c1 (centres undefined)	9.16
CN(C(=O)C1CCN(Cc2cnc3ccccn23)CC1)c1ccccc1	38.9
CC(C)Cn1ncc(C(=O)NS(=O)(=O)C2CCCC2)c1C1CC1	-9.97
Cc1cc(C)cc(CNC(C)c2c(C)nn(C)c2C)c1 (centres undefined)	5.14
NC(=O)CN1CCN(CC2CC2)c2ccccc21	3.92
Cc1nc(C2CCCN(C(=O)C3=NN(C(C)C)C(=O)CC3)C2)no1 (centres undefined)	-3.32
Clc1cncc(NCc2cccc(OCCN3CCOCC3)c2)n1	9.71
COc1ccc(CCNC(=O)C(C)Nc2ccc(C)c(C)c2)cc1 (centres undefined)	2.7
CCCn1cc(NC(=O)c2cccnc2O)ccc1=O	-13.1
Cc1ccc(-n2nnc(C(=O)NCCS(N)(=O)=O)c2C2CC2)cc1	-5.21
CN(C)c1cccc(C(=O)NCC2(O)CCOCC2)c1	10.3
CC(C#N)CSc1ccccc1NCC(=O)NCc1cccs1 (centres undefined)	2.13
Cc1occc1CNC(=O)C1(C)CCCN(C(=O)c2ccccc2)C1 (centres undefined)	-7.01
CCc1cc(N2CCCC(c3noc(CC)n3)C2)ncn1 (centres undefined)	9.74
CCCC(NC(=O)NCc1cccc(N(C)C)n1)c1ccccn1 (centres undefined)	19.8
CC(SCc1cc(Br)cc2cccnc12)C(N)=O (centres undefined)	11.7

Structure (SMILES)	cytotoxicity at 10 µM [%]
CCOC1CCN(C(=O)NCCN(C)C(=O)OC(C)(C)C)CC1	15.8
Cc1n[nH]c(SCC(=O)NC(c2ccccn2)C(C)C)n1 (centres undefined)	-2.62
Cc1cc(C2CCCN2C(=O)CN(C)Cc2ccccc2)no1 (centres undefined)	5.1
CC(C)N(CCNC(=O)c1[nH]nc2ccc(I)cc12)C(C)C	-41.1
Cn1cccc1C(=O)NCc1cn2c(n1)CN(CC1CCOC1)CC2 (centres undefined)	-99.7
O=c1[nH][nH]cc1-c1ccnc(NCCc2cccnc2)n1	-8.86
CC(=O)Nc1nc2c(s1)C(C)(C)Nc1ccccc1S2	-7.08
CN(C)CCN1CCN(C)c2nc(-c3ccccc3)ncc2C1=O	-11.6
CC(C)(C)Nc1nc(-c2cccnc2)c(-c2ccnc(NCCO)n2)s1	-5.64
c1cc2c(c(-c3cc(N4CCOCC4)ncn3)c1)CCNC2	-22.5
Cc1cc(C)c2c(N3CCN(Cc4ncccc4C)CC3)ncnc2n1	1.92
CCN(C)C[C@H]1CC[C@@H](Cc2ccc3c(cnn3C)c2)O1	-0.957
CCN1CCN(C(=O)c2ccc3c(c2)OCC(=O)N3)[C@H]2CS(=O)(=O)C[C@H]21	-49.6
Cc1ccc(C(=O)NCC2CCN(Cc3ccccc3C#N)C2)cn1 (centres undefined)	1.48
Cc1cccc(-c2nc(N)nc3c2CN(C(=O)c2cc(C)n[nH]2)C3C)c1 (centres undefined)	4.58
Cc1cc(N2CCCN(C(=O)Cc3cccnc3)CC2)ccn1	2.5
Nc1cc(-c2nccnc2N2CCCC2)c2cc[nH]c2n1	13.6
Cc1nnc(SCCCNc2cc(C3CC3)ncn2)s1	19.8
COC(=O)c1cc(OCC2CCC2)cc(C(=O)N[C@@H]2CCCNC2)c1	-3.16
NC(=O)CN1CCCC(C(=O)N2CCC(O)(c3ccccc3)CC2)C1 (centres undefined)	-7.55
CCn1ccnc1CN(C)c1cc(OC)ncn1	-37.5
COc1cccc([C@H]2CN(C(=O)c3nnc4n3CCCC4)C[C@@H]2N)c1	-2.57

Structure (SMILES)	cytotoxicity at 10 µM [%]
COc1nc2ccn(CCNc3cc(C)ccn3)c(=O)c2cc1C#N	11.7
CN(C)S(=O)(=O)NC1CCCc2c1cnn2-c1ccc(C(C)(C)C)cc1 (centres undefined)	42.5
CN1C[C@@H](N)C[C@H]1C(=O)N1CCC(Cc2ccc(F)cc2)CC1	-21.2
COc1ccc2c(c1)ncn2C[C@]1(O)CCCN2CCCC[C@@H]21	-0.71
Cc1cc(CN(C)C(C(=O)O)c2ccc(C(C)(C)C)cc2)on1 (centres undefined)	-6.36
CCS(=O)(=O)c1ncc(CN2CCSCC2)n1CCc1ccccc1	-1.95
O=C1CC2(CCN(Cc3ccc4cccc(O)c4n3)CC2)CN1	-15.3
CCc1ccccc1OC1CN(C(=O)CN(C)Cc2ccncc2)C1	-4.55
Cc1nc2sccn2c1C(=O)N1CCc2[nH]cnc2C1	-6.11
NCc1cn(CC2CCCN(C(=O)CC3=CCCCC3)C2)nn1 (centres undefined)	1.46
COC(=O)c1sccc1S(=O)(=O)N1CCc2c(ncnc2N(C)C)C1	-1.6
COC(=O)c1cccnc1N1CCC(Oc2cccc(F)c2)CC1	3.31
O=C(c1cnc(Nc2ccccc2)nc1)N1CCCC2(CCNC2)C1 (centres undefined)	-6.57
O=C(NCc1ccccn1)C1CN(c2nc3ccccc3s2)CCN1 (centres undefined)	-42.8
Cc1cnccc1-c1cc(NCCO)nc2[nH]ccc12	13.8
Cn1ccnc1C1CCN(C(=O)COCC(F)(F)C(F)F)CC1	-45.2
Cc1cccc(CN2CCC(c3nccn3CC(N)=O)CC2)n1	-5.41
O=C1c2cc(Br)cc(Br)c2OCC1(CN1CCCC1)CN1CCCC1	-7.83
CC(C)c1nccn1-c1cccc(C2CCN(C)CC2)n1	0.307
CCN(CC)CCn1c(NC(=O)c2scnc2C)nc2ccccc21	-27.5
CCc1ccc(C(CNC(=O)c2c(C)noc2C)N(C)C)cc1 (centres undefined)	-7.83
CCCC(=O)NC1CCN(c2ccccc2S(=O)(=O)CC)CC1	-2.78

Structure (SMILES)	cytotoxicity at 10 µM [%]
Cc1cnn(CC(C)NCc2ccc(OCc3cccnc3)cc2)c1 (centres undefined)	-1.07
O=C(CCNC(=O)c1ccoc1)Nc1ccc(F)cc1F	-6.44
CNC(=O)CN1CCCC(Cc2ccccc2OC)C1 (centres undefined)	-8.53
Cc1cc(CN2CCN(c3ccc4nncn4n3)C(C)C2)no1 (centres undefined)	-4.66
COCCN1CCC(CNC(=O)c2cc(C)cc(C)c2)C1 (centres undefined)	-7.32
Cc1noc(NC(=O)c2ccc(C)c(F)c2)n1	-10.1
CCNC(=O)c1ccc(CNCc2c(C)nn(C)c2N(C)C)cc1	1.71
Cc1nc(CN2CCCC(N(C)Cc3c(C)noc3C)C2)no1 (centres undefined)	-0.866
CN(CCc1ccccc1)Cc1c(C2CCNCC2)[nH]c2ncccc12	55.5
Cc1noc2nc(C3CCN(CC4CCCCC4)CC3)cc(C(F)F)c12	-0.335
Cc1ccc(CN2CC[C@H]3[C@H]2CCN3S(C)(=O)=O)s1	2.38
CN(Cc1ccncc1)C1COC2(CCN(Cc3ccco3)CC2)C1 (centres undefined)	-77.9
NCC(=O)N1CCCC1c1nccnc1Nc1ncccn1 (centres undefined)	-2.42
c1cnc(N2C[C@H]3CCN(CC4CC4)C[C@H]3C2)cn1	-108
O=C(CC1CC1)N1CC[C@H]2[C@@H]1CCC(=O)N2c1cccnc1	3.06
Cn1nccc1-c1ncc2c(c1C(=O)O)CCN(Cc1ccccc1)C2	9.97
CN1CCN(Cc2ccncc2)C(=O)C12CCN(c1nccs1)CC2	-2.82
c1cnn(Cc2cnc3n2CCN(CC2CCCCC2)C3)c1	-78.8
O=C(c1ccncc1F)N1CC2CC1(C(=O)N1CCCC1)C2	-2.51
O=C(c1ccncc1)N1CCOC2(CCCN(c3nncs3)C2)C1 (centres undefined)	-98
COc1cc(C2c3c(n[nH]c3C)N=C3COC(=O)C32)cc2c1OCO2 (centres undefined)	87.7
